Screens deposited in PubChem by Johns Hopkins Ion Channel Center.
Compounds with a hit are over-represented: about 2.3% of the library has one in this group of screens.
TRPC4 potent – TRPC4 (mouse) allosteric potentiation; HEK293 TRPC4beta/mu-opioid, DAMGO EC20, Fluo-4 Ca2+ flux; active compounds read high; B-score at 10 µM; actives 0.42% (n = 310,000); AID 2227;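 active means B-score of calcium response area above 5 SD of library B-scores, with initial fluorescence ratio within 5 SD of library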;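 further: B-score of integrated fluorescence ratio over time as area under calcium response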
Target sequence (Q9QUQ5 whole entry, looked up): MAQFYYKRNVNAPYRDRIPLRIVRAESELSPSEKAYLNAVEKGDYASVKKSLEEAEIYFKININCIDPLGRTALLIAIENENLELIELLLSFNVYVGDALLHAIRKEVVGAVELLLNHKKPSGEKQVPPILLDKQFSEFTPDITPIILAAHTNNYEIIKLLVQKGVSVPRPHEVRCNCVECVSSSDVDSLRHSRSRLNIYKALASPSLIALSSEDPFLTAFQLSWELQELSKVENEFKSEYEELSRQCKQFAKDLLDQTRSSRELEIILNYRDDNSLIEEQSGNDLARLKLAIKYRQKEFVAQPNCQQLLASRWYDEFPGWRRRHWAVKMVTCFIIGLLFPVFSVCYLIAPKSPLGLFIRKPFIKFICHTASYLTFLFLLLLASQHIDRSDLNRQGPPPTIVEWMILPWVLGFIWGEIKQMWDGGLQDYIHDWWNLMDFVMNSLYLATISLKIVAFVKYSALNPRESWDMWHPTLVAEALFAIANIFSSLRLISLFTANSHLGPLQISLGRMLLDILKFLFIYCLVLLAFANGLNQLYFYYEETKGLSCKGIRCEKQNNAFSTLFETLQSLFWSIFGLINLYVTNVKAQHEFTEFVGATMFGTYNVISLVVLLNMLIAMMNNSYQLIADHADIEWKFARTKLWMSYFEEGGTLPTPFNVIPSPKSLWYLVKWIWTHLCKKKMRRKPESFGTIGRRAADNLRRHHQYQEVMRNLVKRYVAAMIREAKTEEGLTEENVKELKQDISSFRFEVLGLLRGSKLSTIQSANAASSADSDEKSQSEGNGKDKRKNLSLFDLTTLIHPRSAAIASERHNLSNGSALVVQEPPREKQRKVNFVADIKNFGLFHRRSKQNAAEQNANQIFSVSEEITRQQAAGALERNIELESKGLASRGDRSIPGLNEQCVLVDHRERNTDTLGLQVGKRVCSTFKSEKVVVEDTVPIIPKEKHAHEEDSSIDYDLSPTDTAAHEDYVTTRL
TRPC4 inh – blocks the mouse TRPC4 cation channel. HEK293 TRPC4beta/mu-opioid, DAMGO-evoked Fluo4 calcium flux; active compounds read low. B-score at 10 µM. actives 0.39% (n = 300,000). AID 2247;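 active means B-score over 3 SD under the library average, no early fluorescence shift, positive overall ratio signal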
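Material: HEK293 cells with stable TRPC4beta plus mu-opioid receptor expression; probe or stimulus: DAMGO in two steps, submaximal then maximal; technique: Fluo4 calcium fluorescence by kinetic imaging, 5 s 1 Hz baseline; measure: integrated fluorescence ratio relative to baseline, converted to per-well B score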
TRPC4 act – TRPC4 (mouse) channel activation | HEK293 TRPC4beta/mu-opioid, Fluo4 calcium fluorescence; active compounds read high | B-score at 10 µM | actives 0.49% (n = 310,000);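 active means B-score above 5 SD of library B-scores, and initial fluorescence ratio not above library mean plus 5 SD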;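 further: positive B-score marks a calcium rise read as TRPC4 activation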
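Assay system: HEK293 cells stably co-expressing mouse TRPC4beta and mu-opioid receptor / Timing: Fluo4 dye loading 45 min at room temperature, 110 s recording / Signal: Fluo4 calcium-sensitive dye fluorescence, kinetic, 1 Hz baseline / Read-out: integrated baseline-normalised fluorescence ratio, converted to per-well B score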
TRPC6 act – mouse TRPC6 channel activation; actives 0.13% (n = 310,000); HEK293-TRPC6 membrane potential dye fluorescence; active compounds read high; Q61143; B-score at 10 µM;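 active means B-score of the integrated fluorescence ratio above library mean plus 3 SD, and starting fluorescence ratio within library mean plus 5 SD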;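 further: higher score means more depolarization so channel activation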
TRPC6 inh – mouse TRPC6 channel inhibition; HEK293-TRPC6, membrane potential dye, ACh-evoked depolarization; active compounds read low; actives 1.1% (n = 310,000); B-score at 10 µM; Q61143; AID 2553;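 active means B-score under library mean minus 3 SD, initial fluorescence not abnormally high, positive integrated signal ratio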;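 further: B-score derived from integrated fluorescence ratio over the kinetic read; more negative B-score means stronger inhibition of depolarization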
An asterisk follows results filed as active; i = inactive.

SMILES	TRPC4 potent	TRPC4 inh	TRPC4 act	TRPC6 act	TRPC6 inh
COc1ccc(C2C(C#N)=C(N)N(c3sc4c(c3C#N)CCCC4)C3=C2C(=O)CC(C)(C)C3)cc1 (centres undefined)	i	-5*	i	i	i
COc1cc(C(=O)NC(=S)NNC(=O)[C@H]2C[C@@H]2c2ccccc2)cc(OC)c1OC	i	i	160*	i	i
Cc1ccc(S(=O)(=O)N2CCN(c3cccc(C)c3)CC2)cc1	i	i	i	i	i
CCCCCN(C(=O)CCC(=O)OCC(=O)c1c(C)cc(C)cc1C)c1c(N)n(CCCC)c(=O)[nH]c1=O	i	i	i	i	i
CCCCc1nc(N2CCOCC2)c(C#N)c2c1CCCC2	i	-6*	i	i	i
O=C1NC(c2ccccc2)=C(c2nc3ccccc3s2)C(c2ccccc2)N1 (centres undefined)	19*	i	i	i	i
Cc1cc2cc(C#N)c(NCCNC(=S)NCCCN3CCOCC3)nc2cc1C	i	-6*	i	i	i
COc1ccc(OCC(=O)OC2CCN(C)CC2)cc1	i	i	i	i	i
CCN(CCCNC(=O)CCCOc1cc(=O)n(C)c2ccccc12)Cc1ccccc1	21*	i	i	i	i
CCCCN(C)C(=O)Cn1ncc2c3ccccc3n(CCC)c2c1=O	21*	i	i	i	i
CCCN(CCC)CCCNC(=S)Nc1ccc2nc(N3CCN(C)CC3)cc(C)c2c1	13*	i	i	i	i
CC(=O)N1CCN(c2ccccc2NC(=O)c2ccc3ccccc3c2)CC1	i	-5*	i	i	i
Cn1c(N)c(Br)c(-c2ccc(F)cc2)c(C#N)c1=O	i	-5*	i	i	i
CNC(=O)NC(=O)COc1ccc2oc3c(c2c1)CCCC3	i	i	i	i	i
Cc1ccc(-n2cc(CNC(C)Cn3cncn3)c(-c3ccc(F)cc3)n2)cc1 (centres undefined)	i	i	64*	i	i
C=C(C)Cn1c(SCC)nc2ccccc2c1=O	i	-5*	i	i	i
C=CCNC(=O)C(=O)NCC1CCCN1S(=O)(=O)c1cccs1 (centres undefined)	86*	i	i	i	i
Cn1cc(-c2nc3ccccc3[nH]2)c2ccccc21	i	-6*	i	i	i
CC(C)(Sc1cc(C(C)(C)C)c(O)c(C(C)(C)C)c1)Sc1cc(C(C)(C)C)c(O)c(C(C)(C)C)c1	i	i	83*	i	i
COc1cccc(CNC(=O)CN(c2ccc(C(C)C)cc2)S(=O)(=O)c2c(C)noc2C)c1	i	i	i	i	i
CC(C)CN(C(=O)COC(=O)Cc1cccc2ccccc12)c1c(N)n(Cc2ccccc2)c(=O)[nH]c1=O	i	i	i	i	i
COCCN1CCN(c2c3c(nc4cc(-c5cccc(F)c5)nn24)CCC3)CC1	11*	i	60*	i	i
CCN(CC1COc2ccccc2O1)C(=S)NCCCN(C)C (centres undefined)	12*	i	i	i	i
CCC1(c2ccc(F)cc2)NC(=O)N(CC(=O)Nc2cccc(S(=O)(=O)N3CCCCC3)c2)C1=O (centres undefined)	12*	i	i	i	i
Cc1cccc(C(=O)NC(=S)NNC(=O)COc2ccc(Cl)cc2)c1	i	i	68*	i	i
SMILES	TRPC4 potent	TRPC4 inh	TRPC4 act	TRPC6 act	TRPC6 inh
O=C(NCCc1nnc2ccc(NCCCN3CCOCC3)nn12)c1ccccc1F	i	i	i	i	i
O=C(CC1SC(=O)NC1=O)Nc1ccc(Cl)cc1 (centres undefined)	i	i	45*	i	i
CC(C)(C)OC(=O)N1CCC(c2cc(=O)n3[nH]cc(C(=O)Nc4ccc(F)c(Cl)c4)c3n2)CC1	i	i	i	i	i
COc1ccc(CC(=O)Nc2cc(Cl)ccc2N2CCCC2)cc1	i	i	i	i	i
N#C/C(=C\c1ccc(N2CCOCC2)o1)C(=O)NC1CCCCC1	i	i	i	i	i
O=C(CSc1nnc(-c2ccc(Cl)cc2Cl)n1C1CCCCC1)NC1CCS(=O)(=O)C1 (centres undefined)	i	-6*	i	i	i
COc1ccc(-c2noc3c2-c2nc(-c4ccc(Cl)cc4)sc2CC3)cc1	i	i	i	i	i
CN(C)c1ccc([N+](=O)[O-])cc1C(=O)NCC(c1ccco1)N(C)C (centres undefined)	i	-5*	i	i	i
CCC(=O)N1CCc2cc(S(=O)(=O)NCCCN(CC)Cc3ccccc3)ccc21	i	i	50*	i	i
CN(C)C(CNC(=S)Nc1ccc(Cl)cc1)c1cccnc1 (centres undefined)	i	i	86*	i	i
O[C@@H]([C@H](O)[C@H](O)CBr)[C@H](O)CBr	i	i	i	i	i
NS(=O)(=O)c1ccc(NC(=S)N2CCC(Cc3ccccc3)CC2)cc1	i	i	i	i	i
CCCCN(CC)CCNC(=S)Nc1ccc2nc(N3CCN(C)CC3)cc(C)c2c1	i	i	66*	i	i
O=C(CCCSc1nc2ccccc2[nH]1)NCc1ccccc1Cl	i	-8*	i	i	i
CC(=O)C12CCCCC1CC1[C@@H]3CC(C)C4=CC(=O)CC[C@]4(C)C3CC[C@@]12C (some centres undefined)	12*	i	i	i	i
Cc1cc(OCCn2ccnc2)cc(C)c1Cl	i	i	129*	i	i
C=CCNC(=S)N1CCC(C(=O)c2ccc(Cl)cc2)CC1	i	i	i	i	i
COc1ccc(C(=O)NC2CCCc3ccccc32)cc1OC1CCN(C(C)=O)CC1 (centres undefined)	i	i	i	i	i
CCCN1CCc2nc(SCC(=O)Nc3ccc(C)c(Cl)c3)[nH]c(=O)c2C1	i	i	i	i	i
CCC(=O)N1CCN(c2ccc(NC(=O)COc3ccccc3Cl)cc2)CC1	i	i	i	i	i
O=C(CNC(=O)C1CCCCC1)NNC(=O)c1ccccc1Br	i	i	i	i	i
O=C(COc1ccc(S(=O)(=O)N2CCCCC2)cc1Cl)N1CCOCC1	i	i	i	i	i
